Bioassay records as filed in PubChem.
This is a sample that favours compounds with a hit; in the whole collection about 4% have one here.
Insulin prom inh: inhibitors of insulin promoter-driven GFP, primary screen, imaging, TRM-6 cells (human fetal islet line), eGFP reporter, cell count | reporter expression induced with tamoxifen | inhibition, % at 2 µM | actives 0.9% (n = 130,000) | AID 1273, 2008;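 active = inhibition above the mean plus 3 SD, with well images judged a real hit on visual review, cut at about 60% in these data, passing the limit was not always enough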
Yeast life ext: compounds extending yeast replicative lifespan, primary screen, S. cerevisiae, OD615 | inhibition of the nicotinamide effect, % at 10 µM | S. cerevisiae growth with nicotinamide; deaD strain in restrictive glucose medium | actives 0.68% (n = 130,000) | AID 775, 2007;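 active = inhibition above a set limit, placed 3 SD over the median of all compounds, cut at about 26% in these data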
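Material: Modified budding yeast, DeaD strain | Medium: Restrictive glucose medium | Probe or stimulus: 1.5 mM nicotinamide | Dosing: Single dose 10 µM compound, 0.25% DMSO | Times: 48 h at 30 °C | Technique: OD615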
BB579 growth dn: growth inhibitors of yeast BB579 in restrictive medium, primary screen, yeast lifespan-shortening project, S. cerevisiae. inhibition, % at 10 µM. actives 0.51% (n = 140,000). OD615, 48 h. AID 804, 2007;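 active = inhibition above a set limit, 3 SD over the mean compound inhibition, cut at about 44% in these data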
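controls = amphotericin B 10 µg/mL, positive | assay system = DeaD yeast strain BB579 | schedule = 48 h compound exposure at 30 °C after 4 h preincubation | detection = OD615 turbidity measurement | medium = restrictive CSMM-D medium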
Mdm2 ligase inh: MDM2-luciferase reporter signal enhancers, primary screen, MDM2 E3 ligase inhibitor project, cell-based, luminescence, 1536-well; E3 ubiquitin-protein ligase Mdm2 (Homo sapiens), Q00987; cell-based MDM2 ubiquitination luciferase reporter, 2 h; 0 = plate control, 100 = twice control, blank-subtracted; signal enhancement, % at 5 µM; actives 0.11% (n = 210,000);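 active = signal enhancement of 30% or more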;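 also: luminescence tracks abundance of the self-degrading MDM2-luciferase fusion protein; higher signal means inhibition of MDM2 E3 ligase activity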
Target sequence (Q00987 whole entry, looked up, the tested form may be a part): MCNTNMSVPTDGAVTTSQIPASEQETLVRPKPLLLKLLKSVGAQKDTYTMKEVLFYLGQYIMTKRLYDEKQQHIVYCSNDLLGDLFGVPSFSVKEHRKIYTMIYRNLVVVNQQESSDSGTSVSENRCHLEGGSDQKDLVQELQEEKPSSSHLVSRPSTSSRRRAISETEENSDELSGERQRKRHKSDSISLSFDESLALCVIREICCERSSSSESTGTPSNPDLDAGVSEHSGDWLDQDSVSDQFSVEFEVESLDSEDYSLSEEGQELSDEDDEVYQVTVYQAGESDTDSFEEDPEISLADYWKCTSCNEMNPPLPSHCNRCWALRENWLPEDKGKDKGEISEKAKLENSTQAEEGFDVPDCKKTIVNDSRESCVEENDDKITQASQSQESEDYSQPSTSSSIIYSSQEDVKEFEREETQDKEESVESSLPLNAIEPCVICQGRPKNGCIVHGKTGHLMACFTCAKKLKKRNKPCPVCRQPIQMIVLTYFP
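Assay system: stable mammalian line carrying autodegrading MDM2–luciferase fusion reporter; amount: 2000 cells seeded into each well; buffer or medium: DMEM; benchmarks: plate control and blank wells; signal: luciferase luminescence; timing: 2 h compound exposure at 37 °C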
RAM inhibit: inhibitors of the yeast RAM network, primary screen, dse1pr::URA3 reporter, 5-FOA selection; S. cerevisiae dse1pr::URA3 reporter, 5-FOA growth OD615, 2 d; analog-sensitive cbk1-as2 kinase mutant strain; actives 1.8% (n = 190,000); inhibition, % at 50 µM;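 active = inhibition above a set limit, 3 SD over mean compound inhibition, cut at about 8.4% in these data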;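 also: inhibition rescues growth on 5-FOA so higher OD means more RAM inhibition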
Measles CPE: compounds protecting cells from measles virus cytopathic effect, primary screen, measles RdRp inhibitor project, single point, MLSMR library, absorbance; Measles virus-infected cells, CPE protection; protection (pct of control), % at 4 µM; actives 1.5% (n = 140,000); in the data active = protection mostly above about 24%, no sharp cut-off; inactive = mostly below about 26%
A number is an active result; – = inactive; · = no result given.

SMILES | Insulin prom inh | Yeast life ext | BB579 growth dn | Mdm2 ligase inh | RAM inhibit | Measles CPE
O=c1cc(O)c2c(=O)n(-c3ccccc3)c3ccccc3c2o1 | · | – | – | – | – | –
Cc1ccc(NC(=O)Cn2nnc(-c3ccccc3NC(=O)c3cccs3)n2)cc1 | – | – | – | – | 8.4 | –
CCC(C)NS(=O)(=O)c1ccc(S(=O)(=O)N2CCCC3(CCCCC3)C2)cc1 (stereo not given) | – | – | – | – | – | –
O=C(NNC(=S)NC(=O)C12CC3CC(CC(C3)C1)C2)c1ccncc1 | · | – | 74.3 | – | – | –
COCCn1c(SCC(=O)Nc2ccc(C)cc2)nc2c(oc3ccccc32)c1=O | – | 85 | – | – | – | –
Cc1cc(N)n2ncc(-c3ccccc3)c2n1 | 87 | – | – | – | – | –
CCOC(=O)c1c(/N=C/C2=C(O)CCCC2=O)sc(C)c1C | – | – | – | – | – | –
CCOc1ccc(NC(=O)CNC(=O)c2ccc(OC)c(OC)c2)cc1 | – | – | – | – | 8.8 | –
COc1cccc(C2CC(c3ccc(C)cc3)Nc3nc(N)nn32)c1 (stereo not given) | · | – | – | – | – | 40
COc1ccc(OCC(=O)Nc2ccc3nc(C)sc3c2)cc1 | – | · | · | – | – | ·
O=C1C2CCCN2C(=O)N1CCCCN1CCN(c2cccc(Cl)c2)CC1 (stereo not given) | – | – | – | – | – | –
O=C(Nc1ccc2nc(-c3ccco3)[nH]c2c1)c1ccco1 | 82.1 | – | – | – | – | –
O=C(CSc1nnc(-c2ccccc2)n1-c1ccccc1)NCc1ccco1 | – | – | – | · | – | –
Nc1ncnc2c1ncn2[C@@H]1O[C@H](CO)[C@@H](O)[C@H]1O | – | – | – | · | – | 45
CSc1ccc(C(=S)N2CCN(Cc3ccccc3)CC2)cc1 | – | 31 | – | – | – | –
O=C(NC1CCN(C(=O)N2c3ccccc3Sc3ccccc32)CC1)c1ccccc1F | – | – | – | – | – | 40.7
CC(=O)Nc1ccc(Nc2cc(-c3ccccc3)nc3ncnn23)cc1 | – | · | · | – | – | ·
O=C(NCc1ccccc1)C(=O)NCC1OCCN1S(=O)(=O)c1cccs1 (stereo not given) | – | – | – | · | – | 36
NNC(=O)c1cccc(COc2ccccc2Br)c1 | – | – | – | – | – | ·
Cc1ccc(NC(=O)CSc2nc(C)c(C)c(C)n2)c([N+](=O)[O-])c1 | – | – | – | – | 8.5 | –
Cc1cc(Br)c2c(c1)C(O)(N1CCCCC1C)C(=O)N2 (stereo not given) | – | – | – | – | – | –
O=C(NCC1COc2ccccc2O1)c1ccccc1 (stereo not given) | – | – | – | – | – | –
CC(C)CCN1NC2(CCCC(C)C2)NC1=S (stereo not given) | · | · | · | – | · | ·
COc1cccc(C2=NO[C@@H]3C(=O)N(c4ccc5c(c4)OCCO5)C(=O)[C@H]23)c1OC | 80 | – | – | – | – | –
CCOC(=O)C(=CNc1ccc(C)cc1C)C(=O)OCC | – | – | – | – | – | 37
SMILES | Insulin prom inh | Yeast life ext | BB579 growth dn | Mdm2 ligase inh | RAM inhibit | Measles CPE
CN(C)c1ccc(N=Nc2ccc(S(=O)(=O)O)cc2)c2ccccc12 | – | · | · | – | 10 | ·
Cc1cc(NS(=O)(=O)c2ccc(NC(=O)c3oc4ccccc4c3C)cc2)no1 | 79 | – | – | – | – | –
CCCCCC[n+]1c(-c2ccc(Cl)cc2Cl)csc1Nc1ccccc1 | · | – | – | – | 9.0 | –
Cc1ccc(/C=N/NC(=O)c2ccco2)s1 | · | – | – | – | – | –
O=C(c1cn(-c2ccccc2)nc1-c1cccs1)N1CCOCC1 | – | – | – | 32.7 | – | –
Cc1ccc(C(=O)Nc2ccc3nc(C)sc3c2)s1 | – | – | – | – | – | 60
S=c1[nH]nc(Cn2cnc3ccccc32)n1-c1ccccc1 | – | · | · | – | – | ·
CCOC(=O)C1=C(O)/C(=C/c2cn(CC(=O)N3CCCC3)c3ccccc23)SC1=Nc1ccccc1 | – | · | – | – | 9.1 | –
Cc1ccc(NC(=O)N(Cc2nc3ccccc3c(=O)[nH]2)Cc2cccs2)cc1 | – | – | – | – | – | –
COc1cc2c(cc1OC)C(=O)CCS2 | – | – | – | – | – | –
CCn1ncc(/C=N\NC(=O)Cc2ccc([N+](=O)[O-])cc2)c1C | – | – | – | – | – | 46
Cc1cc(C(=O)NCC2COc3ccccc3O2)c2ccccc2n1 (stereo not given) | 83 | · | · | – | – | ·
COC(=O)c1ccccc1NC(=O)/C=N/O | – | – | – | – | – | 44
Cc1cccc(COCC(Cc2ccccc2)N2CCN(C(=O)c3cccc(C)c3)CCC2=O)c1 (stereo not given) | – | – | – | · | – | –
O=C(Nc1ccccc1-c1nnc(SCc2ccc(Cl)cc2Cl)o1)c1ccccc1 | · | – | – | – | 10 | –
Cc1ccc(/C=N/NC(=O)c2ccc(C(=O)N/N=C/c3ccc(C)s3)o2)s1 | – | – | – | – | 10 | –
O=c1c2ccccc2nc(SCc2ccccc2)n1Cc1ccco1 | · | – | – | – | – | –
O=C(NC1CCCCC1)N1CCC(n2cnc3ccccc32)CC1 | · | – | – | – | – | 76
CCOC(=O)c1c(NC(=O)COC(=O)c2cc(OC)c(OC)cc2[N+](=O)[O-])sc(C)c1C | · | – | – | – | 8.6 | –
CCCn1c(SCC(=O)Nc2sc(C)c(C)c2C(=O)OCC)nc2c1c(=O)n(C)c(=O)n2C | · | – | – | – | – | 31
C=CCn1c(=O)c2c3c(sc2n2c(Nc4ccc(OC)cc4)nnc12)CCCC3 | – | – | – | – | – | –
CCc1c(C)c(C#N)c2nc3ccccc3n2c1Cl | – | 28 | – | 44 | – | –
O=C(O)c1ccc(SCc2cnc(Cl)s2)cc1 | – | – | 97 | – | – | –
CN(C[C@H](Cc1ccccc1)N(CCN(CCc1ccccc1)N=O)N=O)N=O | · | · | · | · | – | ·
COc1nccnc1NS(=O)(=O)c1ccc(NC(=O)c2cccc(C)c2)cc1 | · | · | · | – | – | ·
SMILES | Insulin prom inh | Yeast life ext | BB579 growth dn | Mdm2 ligase inh | RAM inhibit | Measles CPE
CCOc1ccc(NC(=O)CNC(=O)c2ccc(OC)cc2)cc1 | – | · | · | – | – | ·
CCCCC(NC(C)=O)c1nc2ccccc2n1CCC (stereo not given) | – | – | – | – | – | –
CN1C(=O)c2ccc(N(C)C)cc2C1=O | – | · | – | – | – | –
COc1ccc(/C=C/C(=O)c2ccccc2)cc1COc1ccccc1F | – | – | – | – | 10.0 | –
CCN(CC)c1ccc(/C=C(\C#N)C(N)=O)cc1 | – | · | · | – | – | ·
CCOC(=O)CCC(=O)Nc1ccc([N+](=O)[O-])cc1C | · | · | · | – | – | ·
Cc1cc(C)cc(N(CCC(=O)Nc2nnc(C)s2)S(=O)(=O)c2ccc(Cl)cc2)c1 | – | – | – | – | – | –
